{"source": "ChEMBL document CHEMBL2407036", "about": "“Flow Synthesis and Biological Studies of an Analgesic Adamantane Derivative That Inhibits P2X7-Evoked Glutamate Release” (ACS Med Chem Lett, 2013)", "key": {"[1]": {"target": "T1, P2X purinoceptor 7 (Rattus norvegicus) (UniProt Q64663)", "T1 sequence (whole entry)": "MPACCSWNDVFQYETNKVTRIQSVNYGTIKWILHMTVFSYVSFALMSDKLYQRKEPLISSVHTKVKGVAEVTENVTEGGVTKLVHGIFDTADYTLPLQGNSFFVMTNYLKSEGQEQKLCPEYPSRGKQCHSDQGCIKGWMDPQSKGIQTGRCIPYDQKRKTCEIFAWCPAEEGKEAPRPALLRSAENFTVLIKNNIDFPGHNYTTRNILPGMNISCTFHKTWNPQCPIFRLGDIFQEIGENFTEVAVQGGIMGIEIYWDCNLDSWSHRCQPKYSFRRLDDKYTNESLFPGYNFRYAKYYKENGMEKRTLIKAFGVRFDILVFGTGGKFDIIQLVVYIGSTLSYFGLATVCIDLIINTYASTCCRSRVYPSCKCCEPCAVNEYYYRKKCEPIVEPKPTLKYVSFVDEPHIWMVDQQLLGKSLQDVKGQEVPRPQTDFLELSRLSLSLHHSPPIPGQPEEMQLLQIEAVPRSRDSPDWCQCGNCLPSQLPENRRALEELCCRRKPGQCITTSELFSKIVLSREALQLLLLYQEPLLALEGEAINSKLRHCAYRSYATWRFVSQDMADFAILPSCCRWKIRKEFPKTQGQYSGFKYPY", "assay": "Antagonist activity at P2X7 in Sprague-Dawley rat synaptosome assessed as inhibition of BzATP-induced [3H]D-aspartate efflux preincubated at 10 uM for 8 mins by liquid scintillation counting", "conditions": "Brain", "method_in_brief": "(§1)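 Purified rat cerebrocortical synaptosomes loaded with [3H]D-aspartate and superfused. 100 μM BzATP added for 120 s. Compound added 8 min before BzATP. Ca2+-free conditions used medium with 0.5 mM EGTA, added 18 min before BzATP. Log concentration–response for inhibition of evoked efflux. Mean ± SEM of 3−12 independent experiments in triplicate.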"}, "[2]": {"target": "T1, P2X purinoceptor 7 (Rattus norvegicus)", "assay": "Antagonist activity at P2X7 in Sprague-Dawley rat synaptosome assessed as inhibition of BzATP-induced [3H]D-aspartate efflux preincubated at 10 uM for 8 mins by liquid scintillation counting in absence of extracellular Ca2+", "conditions": "Brain", "method_in_brief": "as §1"}, "Mus musculus [3]": {"test_system": "Mus musculus", "assay": "Analgesic activity in Swiss albino mouse assessed as inhibition of acetic acid-induced abdominal contraction at 10 to 60 mg/kg, po measured after 30 mins", "type": "functional, organism-based", "conditions": "Abdominal cavity"}, "Mus musculus [4]": {"test_system": "Mus musculus", "assay": "Analgesic activity in Swiss albino mouse assessed as inhibition of acetic acid-induced abdominal contraction at 20 to 60 mg/kg, po measured after 30 mins", "type": "functional, organism-based", "conditions": "Abdominal cavity"}, "Rattus norvegicus [5]": {"test_system": "Rattus norvegicus", "assay": "Antinociceptive activity against carrageenan-induced hyperalgesia in rat assessed as paw pressure at 60 mg/kg, po measured after 60 mins (reference value: 31.8 +/- 2.2 g)", "type": "functional", "method_in_brief": "(§2)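 Rats received intraplantar carrageenan before oral dosing. Paw-pressure withdrawal threshold (g) was measured before treatment and at 15, 30, 60 and 90 min after it. Carrageenan-injected rats given vehicle served as reference, with saline-injected rats as a further control.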"}, "Rattus norvegicus [6]": {"test_system": "Rattus norvegicus", "assay": "Antinociceptive activity against carrageenan-induced hyperalgesia in rat assessed as paw pressure at 60 mg/kg, po measured after 30 mins (reference value: 30.6 +/- 3.2 g)", "type": "functional", "method_in_brief": "as §2"}, "[7]": {"target": "T1, P2X purinoceptor 7 (Rattus norvegicus)", "assay": "Antagonist activity at P2X7 in Sprague-Dawley rat synaptosome assessed as inhibition of BzATP-induced [3H]D-aspartate efflux preincubated at 0.1 uM for 8 mins by liquid scintillation counting", "conditions": "Brain", "method_in_brief": "as §1"}, "Rattus norvegicus [8]": {"test_system": "Rattus norvegicus", "assay": "Antinociceptive activity against carrageenan-induced paw edema in rat assessed as paw edema volume at 60 mg/kg, po measured after 30 mins (reference value: 2.71+/- 0.08 ml)", "type": "functional"}, "Rattus norvegicus [9]": {"test_system": "Rattus norvegicus", "assay": "Antinociceptive activity against carrageenan-induced hyperalgesia in rat assessed as paw pressure at 10 mg/kg, po measured after 30 mins (reference value: 30.6 +/- 3.2 g)", "type": "functional", "method_in_brief": "as §2"}, "Rattus norvegicus [10]": {"test_system": "Rattus norvegicus", "assay": "Antinociceptive activity against carrageenan-induced hyperalgesia in rat assessed as paw pressure at 10 mg/kg, po measured after 15 mins (reference value: 32.8 +/- 2.9 g)", "type": "functional", "method_in_brief": "as §2"}, "Rattus norvegicus [11]": {"organism": "Rattus norvegicus", "assay": "Inhibition of K+ depolarization-induced [3H]D-aspartate efflux in Sprague-Dawley rat synaptosome preincubated at 0.1 uM for 8 mins by liquid scintillation counting", "type": "functional, tissue-based", "conditions": "Brain", "method_in_brief": "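Purified rat cerebrocortical synaptosomes loaded with [3H]D-aspartate and superfused. Depolarization with KCl added for 120 s. Compound added 8 min before K+ depolarization. Evoked efflux measured as mean ± SEM of 3−12 independent experiments in triplicate.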"}, "Rattus norvegicus [12]": {"test_system": "Rattus norvegicus", "assay": "Antinociceptive activity against carrageenan-induced hyperalgesia in rat assessed as paw pressure at 40 mg/kg, po measured after 60 mins (reference value: 31.8 +/- 2.2 g)", "type": "functional", "method_in_brief": "as §2"}, "Rattus norvegicus [13]": {"test_system": "Rattus norvegicus", "assay": "Antinociceptive activity against carrageenan-induced hyperalgesia in rat assessed as paw pressure at 10 mg/kg, po measured after 60 mins (reference value: 31.8 +/- 2.2 g)", "type": "functional", "method_in_brief": "as §2"}, "Rattus norvegicus [14]": {"test_system": "Rattus norvegicus", "assay": "Antinociceptive activity against carrageenan-induced hyperalgesia in rat assessed as paw pressure at 40 mg/kg, po measured after 90 mins (reference value: 34.8 +/- 3.1 g)", "type": "functional", "method_in_brief": "as §2"}, "Rattus norvegicus [15]": {"test_system": "Rattus norvegicus", "assay": "Antinociceptive activity against carrageenan-induced paw edema in rat assessed as paw edema volume at 10 mg/kg, po measured after 30 mins (reference value: 2.71+/- 0.08 ml)", "type": "functional"}, "[16]": {"target": "T1, P2X purinoceptor 7 (Rattus norvegicus)", "assay": "Antagonist activity at P2X7 in Sprague-Dawley rat synaptosome assessed as inhibition of BzATP-induced [3H]D-aspartate efflux preincubated at 0.1 uM for 8 mins by liquid scintillation counting in absence of extracellular Ca2+", "conditions": "Brain", "method_in_brief": "as §1"}, "Rattus norvegicus [17]": {"test_system": "Rattus norvegicus", "assay": "Antinociceptive activity against carrageenan-induced hyperalgesia in rat assessed as paw pressure at 40 mg/kg, po measured after 15 mins (reference value: 32.8 +/- 2.9 g)", "type": "functional", "method_in_brief": "as §2"}, "Rattus norvegicus [18]": {"test_system": "Rattus norvegicus", "assay": "Antinociceptive activity against carrageenan-induced hyperalgesia in rat assessed as paw pressure at 60 mg/kg, po measured after 15 mins (reference value: 32.8 +/- 2.9 g)", "type": "functional", "method_in_brief": "as §2"}, "Rattus norvegicus [19]": {"test_system": "Rattus norvegicus", "assay": "Antinociceptive activity against carrageenan-induced hyperalgesia in rat assessed as paw pressure at 40 mg/kg, po measured after 30 mins (reference value: 30.6 +/- 3.2 g)", "type": "functional", "method_in_brief": "as §2"}, "Rattus norvegicus [20]": {"test_system": "Rattus norvegicus", "assay": "Antinociceptive activity against carrageenan-induced paw edema in rat assessed as paw edema volume at 40 mg/kg, po measured after 30 mins (reference value: 2.71+/- 0.08 ml)", "type": "functional"}, "Rattus norvegicus [21]": {"test_system": "Rattus norvegicus", "assay": "Antinociceptive activity against carrageenan-induced hyperalgesia in rat assessed as paw pressure at 60 mg/kg, po measured after 90 mins (reference value: 34.8 +/- 3.1 g)", "type": "functional", "method_in_brief": "as §2"}, "Rattus norvegicus [22]": {"test_system": "Rattus norvegicus", "assay": "Antinociceptive activity against carrageenan-induced hyperalgesia in rat assessed as paw pressure at 10 mg/kg, po measured after 90 mins (reference value: 34.8 +/- 3.1 g)", "type": "functional", "method_in_brief": "as §2"}}, "note": "The source made the active and inactive calls.", "data": [{"smiles": "Clc1cccc(-c2nnnn2Cc2cccnc2)c1Cl", "values": [{"measurement": "inhibition", "setting": "[1]", "value": "Active"}, {"measurement": "inhibition", "setting": "[2]", "value": "Active"}]}, {"smiles": "N[C@H](c1ccccc1)[C@H](NC(=O)C1(NC(=O)c2ccccc2)C2CC3CC(C2)CC1C3)c1ccccc1", "note": "(stereo partly drawn)", "values": [{"measurement": "inhibition", "setting": "Mus musculus [3]", "value": "Active"}]}, {"smiles": "C[C@@H](NC(=O)C1(NC(=O)c2ccccc2)C2CC3CC(C2)CC1C3)C(=O)O", "note": "(stereo partly drawn)", "values": [{"measurement": "inhibition", "setting": "Mus musculus [4]", "value": "inactive"}]}, {"smiles": "CCOc1ccc(Nc2ccc(/C(=C3C=C/C(=[N+](/CC)Cc4cccc(S(=O)(=O)[O-])c4)C=C/3C)c3ccc(N(CC)Cc4cccc(S(=O)(=O)[O-])c4)cc3C)cc2)cc1.[Na+]", "note": "[BRILLIANT BLUE G]", "values": [{"measurement": "Activity", "setting": "Rattus norvegicus [5]", "value": 43.8, "unit": "g"}, {"measurement": "Activity", "setting": "Rattus norvegicus [6]", "value": 49.6, "unit": "g"}, {"measurement": "inhibition", "setting": "[7]", "value": "Active"}, {"measurement": "Activity", "setting": "Rattus norvegicus [8]", "value": 2.21, "unit": "mL"}, {"measurement": "Activity", "setting": "Rattus norvegicus [9]", "value": 43.1, "unit": "g"}, {"measurement": "Activity", "setting": "Rattus norvegicus [10]", "value": 38.7, "unit": "g"}, {"measurement": "inhibition", "setting": "Mus musculus [3]", "value": "Active"}, {"measurement": "inhibition", "setting": "Rattus norvegicus [11]", "value": "inactive"}, {"measurement": "Activity", "setting": "Rattus norvegicus [12]", "value": 45.6, "unit": "g"}, {"measurement": "Activity", "setting": "Rattus norvegicus [13]", "value": 38.5, "unit": "g"}, {"measurement": "Activity", "setting": "Rattus norvegicus [14]", "value": 40.2, "unit": "g"}, {"measurement": "Activity", "setting": "Rattus norvegicus [15]", "value": 2.63, "unit": "mL"}, {"measurement": "inhibition", "setting": "[16]", "value": "Active"}, {"measurement": "Activity", "setting": "Rattus norvegicus [17]", "value": 46.3, "unit": "g"}, {"measurement": "Activity", "setting": "Rattus norvegicus [18]", "value": 47.2, "unit": "g"}, {"measurement": "Activity", "setting": "Rattus norvegicus [19]", "value": 50.8, "unit": "g"}, {"measurement": "Activity", "setting": "Rattus norvegicus [20]", "value": 2.17, "unit": "mL"}, {"measurement": "Activity", "setting": "Rattus norvegicus [21]", "value": 36.2, "unit": "g"}, {"measurement": "Activity", "setting": "Rattus norvegicus [22]", "value": 37.1, "unit": "g"}]}]}
